Fewer inactive variants are shown than the library holds.
B1: tRNA (parent)
chain: GUUCCGUUGGCGUAAUGGUAACGCGUCUCCCUCCUAAGGAGAAGACUGCGGGUUCGAGUCCCGUACGGAACG

Variants of: B1
Test: yeast fitness relative to wild type (ratio to wild type); higher = fitter; tRNA-Arg(CCU), competitive growth, 37 C, YPD
Procedure, shortened: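 For this measurement, the tRNA-Arg(CCU) gene was varied by chemical synthesis at a 3% per-site mutation rate across 69 sites, and each variant was placed at the native genomic locus in Saccharomyces cerevisiae. The pooled strains went through a 24-hour competition in YPD at 37°C in six parallel replicates, with amplicons from start and end populations read by 100-nucleotide paired-end sequencing. Darwinian fitness relative to wild type followed from the change in each genotype's frequency. Genotypes needed ≥ 100 starting reads, and estimates < 0.5 were set to 0.5.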

| Variant | yeast fitness |
| --- | --- |
| G6C A45C G56A | 0.568 |
| G6C A45C G67C | 0.536 |
| G6C A45G | 0.823 |
| G6C A57C A65U | ≤ 0.5 |
| G6C A57G A65G C66U | 0.537 |
| G6C A65C | 0.872 |
| G6C A65G C66U | 0.84 |
| G6C A69C | 0.852 |
| G6C A69U | 0.976 |
| G6C A70U | 0.823 |
| G6C C11A A45C C60U | ≤ 0.5 |
| G6C C11A C66G | 0.592 |
| G6C C11A G23U G48C | ≤ 0.5 |
| G6C C11A U32A A42G C55U | 0.605 |
| G6C C11A U32A A42G C55U C61U | ≤ 0.5 |
| G6C C11G C27U A42G C66U | 0.552 |
| G6C C11G G44C | ≤ 0.5 |
| G6C C11U A21C G52A C61A G67C | ≤ 0.5 |
| G6C C11U C27G G41C | ≤ 0.5 |
| G6C C11U C31G A36G | 0.66 |
| G6C C11U G56C A69C | ≤ 0.5 |
| G6C C22A C31G A65C | ≤ 0.5 |
| G6C C22A C31G C49G G68C | ≤ 0.5 |
| G6C C22A C33G G48C | ≤ 0.5 |

| Variant | yeast fitness |
| --- | --- |
| G6C C22A G41A G44C | ≤ 0.5 |
| G6C C22G C27G A45U A57G A70G | ≤ 0.5 |
| G6C C24A A69U | ≤ 0.5 |
| G6C C24A C31U G38C | ≤ 0.5 |
| G6C C24A U28A C34U | ≤ 0.5 |
| G6C C24G C27G C29A C34U | 0.684 |
| G6C C24G C27G C29A C34U U53A A70G | ≤ 0.5 |
| G6C C24G C34U U53C C55G C62A | 0.557 |
| G6C C24U | 0.751 |
| G6C C24U A65C | ≤ 0.5 |
| G6C C24U C27G | ≤ 0.5 |
| G6C C24U C46G | 0.586 |
| G6C C24U G38C A40G U47C | ≤ 0.5 |
| G6C C24U G52A | ≤ 0.5 |
| G6C C24U G67C | 0.537 |
| G6C C27A C30G G41C C61G C62U A69U | ≤ 0.5 |
| G6C C27G U28C C62G | ≤ 0.5 |
| G6C C27U A45G U64A | 0.67 |
| G6C C27U A57C A70U | 0.537 |
| G6C C29A | 0.667 |
| G6C C29A C55A A65G | ≤ 0.5 |
| G6C C29G C30U G51C C66A | 0.686 |
| G6C C29G C61U | ≤ 0.5 |
| G6C C29G C66G | ≤ 0.5 |

| Variant | yeast fitness |
| --- | --- |
| G6C C30A A45G C55G A57U C62G | ≤ 0.5 |
| G6C C30G | 0.592 |
| G6C C31A A36C G44A A57U C66A | ≤ 0.5 |
| G6C C31U A43G A69U | ≤ 0.5 |
| G6C C31U C34G | ≤ 0.5 |
| G6C C31U G39A C46G | ≤ 0.5 |
| G6C C31U U35A C46G G48A C49U U64C | ≤ 0.5 |
| G6C C33G A36C C49A C60G A65G A70U | ≤ 0.5 |
| G6C C33G G38C | ≤ 0.5 |
| G6C C33U | 0.644 |
| G6C C33U C62U | ≤ 0.5 |
| G6C C33U G38C G52C C62U | ≤ 0.5 |
| G6C C33U G52C C55A | ≤ 0.5 |
| G6C C34A | 0.611 |
| G6C C34G A65G | ≤ 0.5 |
| G6C C34G A69C | ≤ 0.5 |
| G6C C34U | 0.648 |
| G6C C34U C66U A70U | 0.639 |
| G6C C34U G44A C55G C66G | 0.649 |
| G6C C34U G52C | 0.565 |
| G6C C46G A70C | 0.511 |
| G6C C46U | 0.966 |
| G6C C46U A57C | ≤ 0.5 |
| G6C C49U U53C C61G | ≤ 0.5 |

| Variant | yeast fitness |
| --- | --- |
| G6C C55A | 0.717 |
| G6C C55G | 0.695 |
| G6C C55G A70C | ≤ 0.5 |
| G6C C55U U59G A70U | ≤ 0.5 |
| G6C C60A | 0.583 |
| G6C C60U C62A | ≤ 0.5 |
| G6C C62G | 0.688 |
| G6C C62U | 0.879 |
| G6C G9A A21U U28G C34U A45C | ≤ 0.5 |
| G6C G9C U32A G38C U47A | ≤ 0.5 |
| G6C G10A | 0.666 |
| G6C G10A A36U G51C A69C | 0.624 |
| G6C G10A A36U G63A | ≤ 0.5 |
| G6C G10A C27A C61U A65U | ≤ 0.5 |
| G6C G10C C11U C55U C61G C62G | ≤ 0.5 |
| G6C G10C C22G C30U C34U A36U | 0.517 |
| G6C G10C C30U U35A | ≤ 0.5 |
| G6C G12A C33U A65G A70G | ≤ 0.5 |
| G6C G12A C49U G58C | 0.776 |
| G6C G12A G58C | 0.964 |
| G6C G12A U54C | 0.594 |
| G6C G12C A15U A21C C49U G51C U53C | ≤ 0.5 |
| G6C G12C C29A | ≤ 0.5 |
| G6C G17A A36U | ≤ 0.5 |

| Variant | yeast fitness |
| --- | --- |
| G6C G17A A36U C46A C49U C66A | ≤ 0.5 |
| G6C G17A C30U A42C A65G C66G G68A | ≤ 0.5 |
| G6C G18A G58A | ≤ 0.5 |
| G6C G18C A21G A40U C49U | ≤ 0.5 |
| G6C G18C A21G A40U U47A C49U C61U A70G | ≤ 0.5 |
| G6C G23A C27U A45G U64A | ≤ 0.5 |
| G6C G23A C49U | ≤ 0.5 |
| G6C G23C | 0.643 |
| G6C G23C C24A C61U | ≤ 0.5 |
| G6C G23C C24A C66U | ≤ 0.5 |
| G6C G23C C31G | ≤ 0.5 |
| G6C G25A A43U G67C | ≤ 0.5 |
| G6C G25A A65G | 0.595 |
| G6C G25A A70C | 0.631 |
| G6C G25A C27G | 0.591 |
| G6C G25C A37U G39C C62G | ≤ 0.5 |
| G6C G38C A43C G51C G56C | 0.526 |
| G6C G38C C46A | 0.54 |
| G6C G38C C46A G67U | ≤ 0.5 |
| G6C G38C C60A | ≤ 0.5 |
| G6C G39C | 0.7 |
| G6C G39C A45U C61U | ≤ 0.5 |
| G6C G39C C55G | ≤ 0.5 |
| G6C G41A A43G C60U A70C | ≤ 0.5 |

| Variant | yeast fitness |
| --- | --- |
| G6C G41A C62U | ≤ 0.5 |
| G6C G44C A65G A70C | ≤ 0.5 |
| G6C G50A A69U | 0.682 |
| G6C G50A A70U | 0.633 |
| G6C G50C A69U | 0.554 |
| G6C G51A | 0.791 |
| G6C G51C G68C | 0.562 |
| G6C G52A C55G | ≤ 0.5 |
| G6C G52C A57U | ≤ 0.5 |
| G6C G56A | 1.03 |
| G6C G58C | 1.01 |
| G6C G63C A69G | ≤ 0.5 |
| G6C G68C | 0.874 |
| G6C U7A A21C A37C U47C A69C | ≤ 0.5 |
| G6C U7A C34U C61U | 0.658 |
| G6C U7A C46U | 0.577 |
| G6C U7A G39C C55U A70G | ≤ 0.5 |
| G6C U7C | 0.757 |
| G6C U7C A21U G44A | ≤ 0.5 |
| G6C U7C C31G | ≤ 0.5 |
| G6C U7C C34G C55U | ≤ 0.5 |
| G6C U7C G9C C66U | 0.546 |
| G6C U7C G48A | 0.614 |
| G6C U7G A43U A65C | 0.825 |

| Variant | yeast fitness |
| --- | --- |
| G6C U7G G17C C49U G58C C61A A65U | ≤ 0.5 |
| G6C U7G G17C C60G | 0.574 |
| G6C U7G G17C G67A | ≤ 0.5 |
| G6C U7G G17C U53A | ≤ 0.5 |
| G6C U8A A45U U53C G67A A69C | 0.775 |
| G6C U8A G51A A65U G67A | ≤ 0.5 |
| G6C U8A G58C C61A | ≤ 0.5 |
| G6C U8C A21C | ≤ 0.5 |
| G6C U8C A42G | 0.575 |
| G6C U8C A42G C46U C55G A65U | ≤ 0.5 |
| G6C U8C C11U U19C A20U A42C A65C A69U | ≤ 0.5 |
| G6C U8C C27U G48A A57G | ≤ 0.5 |
| G6C U8C C29G C61U | ≤ 0.5 |
| G6C U8C C34G A45G A65U | ≤ 0.5 |
| G6C U8C C49A | ≤ 0.5 |
| G6C U8C C60A C62U | ≤ 0.5 |
| G6C U8C G23C C30A A42C G48C G52C | ≤ 0.5 |
| G6C U8C G25A | 0.581 |
| G6C U8C G41C G51C | ≤ 0.5 |
| G6C U8C G58C A69U | 0.528 |
| G6C U8G G10C A37G C62U U64A | 0.504 |
| G6C U13A | 0.718 |
| G6C U13A C24U C31A U54C | ≤ 0.5 |
